# Measured values from PubChem BioAssay AID540324 (Johns Hopkins Ion Channel Center, 2011).
# Values without a mark were called inactive. Calls of active or inactive are those of the source.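 The calls were made as follows: active = maximum inhibition above 30% at any tested concentration, with a dose response curve fitted; inactive = no inhibition at any dose or no dose response curve.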
# Assay: thallium flux inhibition in parental HEK293 cells, SAR follow-up, counter-screen for KCNK9 inhibitor project, cell-based, FluxOR thallium flux, concentration-response, set 2 (AID 540324)
# Details: FluxOR fluorescence ratio; series mostly up to 30 µM; flux ratio, lower = inhibition: at the top concentration
# Outline: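 Also added: K+/Tl+ sulfate stimulus, 5x stock; system: parental HEK293 cells; times: dye loading 90 min at room temperature in dark, compound exposure 20 min; replicates: at least duplicate; doses: 10 concentrations; technique: FluxOR thallium-flux fluorescence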
Compound,"flux ratio, lower = inhibition",outcome
COc1ccccc1C(=O)Nc1cccc(NC(=O)c2ccccc2)c1,0.149,
CCOc1ccccc1NC(=O)c1cccc(NC(=O)C2CCCC2)c1,0.16,
O=C(Nc1cccc(NC(=O)c2ccco2)c1)c1ccccc1,0.189,
COc1ccc(C(=O)Nc2cccc(NC(=O)c3ccccc3)c2)cc1,0.191,
CCOc1cccc(NC(=O)c2cccc(NC(=O)C3CCCC3)c2)c1,0.139,
COc1ccccc1C(=O)Nc1cccc(NC(=O)c2cccc(C)c2)c1,0.169,
CCOc1ccccc1C(=O)Nc1cccc(NC(=O)c2ccccc2C(F)(F)F)c1,0.166,
Cc1ccc(-c2n[nH]c(=S)n2C(C)C2CC3CCC2C3)cc1 (stereo not given),0.453,
Cc1cccc(C(=O)Nc2cccc(NC(=O)c3cccs3)c2)c1,0.158,
Cc1ccccc1-c1n[nH]c(=S)n1C(C)C1CC2CCC1C2 (stereo not given),0.377,
O=C(Nc1cccc(NC(=O)c2ccccc2C(F)(F)F)c1)c1ccccc1,0.163,
Cc1cccc(C(=O)Nc2cccc(NC(=O)c3cccc(C)c3)c2)c1,0.152,
CCOc1ccc(NC(=O)c2cccc(NC(=O)C3CCCC3)c2)cc1,0.2,
COc1ccccc1-c1n[nH]c(=S)n1C(C)C1CC2CCC1C2 (stereo not given),0.205,
CCOc1ccccc1NC(=O)c1cccc(NC(=O)CC2CCCC2)c1,0.132,
O=C(Nc1cccc(NC(=O)c2ccc(C(F)(F)F)cc2)c1)c1ccccc1,,inactive
CCOc1ccccc1NC(=O)c1cccc(NC(=O)C2CCCCC2)c1,0.149,
CCOc1ccccc1C(=O)Nc1cccc(NC(=O)C2CCCC2)c1,0.124,

Compound,"flux ratio, lower = inhibition",outcome
CCOc1ccccc1NC(=O)c1cccc(NC(=O)c2ccc(C)cc2)c1,0.163,
CN(C)c1ccc(C(=O)Nc2cccc(NC(=O)c3ccccc3)c2)cc1,0.199,
CC(C1CC2CCC1C2)n1c(-c2ccsc2)n[nH]c1=S (stereo not given),0.245,
O=C(Nc1cccc(NC(=O)C2CCCCC2)c1)c1ccccc1,0.154,
CCOc1ccccc1NC(=O)c1cccc(NC(=O)C2CC2)c1,0.168,
COc1ccccc1C(=O)Nc1cccc(NC(=O)c2ccccc2C)c1,0.148,
CC(C)n1c(-c2ccco2)n[nH]c1=S,0.144,
COc1cccc(C(=O)Nc2cccc(NC(=O)c3ccccc3)c2)c1,0.175,
CC(C1CC2CCC1C2)n1c(C2CCOC2)n[nH]c1=S (stereo not given),0.185,
CCOc1ccccc1NC(=O)c1cccc(NC(=O)c2ccccc2Cl)c1,0.121,
COc1cccc(OC)c1C(=O)Nc1cccc(NC(=O)c2cccc(C)c2)c1,0.166,
COc1ccccc1NC(=O)c1cccc(NC(=O)c2ccccc2C(F)(F)F)c1,0.175,
COc1cccc(C(=O)Nc2cccc(NC(=O)c3cccc(C)c3)c2)c1,0.163,
O=C(Nc1cccc(NC(=O)c2ccccn2)c1)c1ccccc1,0.182,
CC(C1CC2CCC1C2)n1c(-c2ccc(Cl)cc2)n[nH]c1=S (stereo not given),0.322,
CCOc1ccccc1NC(=O)c1cccc(NC(=O)C2CCOC2)c1 (stereo not given),0.19,
Cc1cccc(C(=O)Nc2cccc(NC(=O)c3cccc(Cl)c3)c2)c1,0.154,
